The subject of test [1] is ZMYND8-PBP, F109D. The test can be described thus: ITC, ZMYND8-PBP F109D. Conditions: H3K4me0 (1-25aa), relative to ZMYND8-PBP. The test is classed as binding, human. A digest of the protocol: (§1)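 ZMYND8 PHD/Bromo/PWWP region, with its point and deletion mutants, was cloned into a bacterial GST-fusion expression vector and expressed as recombinant protein. Binding to histone H3 peptides was measured by isothermal titration calorimetry, and KD was taken from the titration.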
On the technique in general: In ITC the heat of successive injections is recorded.

Test [2] relates to ZMYND8-PBP, alanine mutation of D96. Briefly: ITC, ZMYND8-PBP alanine mutant of D96. The test is classed as binding, human. Conditions: H3K4me0 (1-25aa). A digest of the protocol:
as §1

Test [3] deals with ZMYND8-PHD. Briefly: Peptide pull-down assay, ZMYND8-PHD alone. The note with it: H3 (1-21) peptide. The test is classed as binding, human. A digest of the protocol: (§2)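 Biotinylated histone peptides were used to pull down GST-tagged ZMYND8 fragments expressed in bacteria from a GST-fusion vector. These fragments were PHD/Bromo, PHD/Bromo/PWWP, or deletion mutants of PHD/Bromo. The deletion mutants were tested against the H3 (1-21) peptide.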

The target of test [4] is T1, ZMYND8-PHD/Bromo/PWWP (ZMYND8-PBP) (Homo sapiens, UniProt Q9ULU4).
T1 sequence (Q9ULU4 93-426 isoform Q9ULU4-10): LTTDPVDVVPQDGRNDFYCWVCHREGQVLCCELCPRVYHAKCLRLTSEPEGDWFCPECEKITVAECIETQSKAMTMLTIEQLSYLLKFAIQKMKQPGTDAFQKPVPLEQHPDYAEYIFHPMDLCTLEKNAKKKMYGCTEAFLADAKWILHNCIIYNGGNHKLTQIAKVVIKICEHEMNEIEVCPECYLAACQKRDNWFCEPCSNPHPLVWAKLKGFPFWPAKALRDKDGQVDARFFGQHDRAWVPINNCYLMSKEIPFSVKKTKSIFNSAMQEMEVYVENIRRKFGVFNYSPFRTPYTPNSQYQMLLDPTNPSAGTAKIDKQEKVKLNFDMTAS
Briefly: Isothermal titration calorimetry. Format: binding. The note with it: ITC. A digest of the protocol: as §1

In test [5] the test system is ZMYND8-PBP, alanine mutation of D104. Briefly: ITC, ZMYND8-PBP alanine mutant of D104. Conditions: H3K4me0 (1-25aa). Format: binding, human. A digest of the protocol:
as §1

The test system of test [6] is ZMYND8-PBP, D108A. The test can be described thus: ITC, ZMYND8-PBP alanine mutant of D108. The test is classed as binding, human. The note with it: H3K4me0 (1-25aa). A digest of the protocol: as §1
Test [7] relates to ZMYND8-PBP, alanine mutation of E124. Briefly: ITC, ZMYND8-PBP alanine mutant of E124. The test is classed as binding, human. The note with it: H3K4me0 (1-25aa). A digest of the protocol:
as §1

Test [8] deals with T2, ZMYND8-PHD/Bromo (ZMYND8-PB) (Homo sapiens, UniProt Q9ULU4).
T2 sequence (Q9ULU4 75-268 limits assumed): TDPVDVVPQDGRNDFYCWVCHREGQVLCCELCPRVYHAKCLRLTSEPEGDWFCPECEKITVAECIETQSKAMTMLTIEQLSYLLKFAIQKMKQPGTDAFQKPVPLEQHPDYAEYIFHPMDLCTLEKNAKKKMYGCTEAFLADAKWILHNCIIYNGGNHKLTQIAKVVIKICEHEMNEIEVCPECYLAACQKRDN
Briefly: Isothermal titration calorimetry. Format: binding. The note with it: ITC. A digest of the protocol:
as §1

Test [9] deals with ZMYND8-PBP, alanine mutation of D99. Briefly: ITC, ZMYND8-PBP alanine mutant of D99. Format: binding, human. Conditions: H3K4me0 (1-25aa). A digest of the protocol:
as §1

For test [10], the system named is N-terminal truncated version of ZMYND8-PBP (residue 103-426). The test can be described thus: ITC, N-terminal truncated ZMYND8-PBP. Format: binding, human. Conditions: H3K4me0 (1-25aa). A digest of the protocol: as §1
For test [11], the system named is GST-tagged ZMYND8-PB (ZMYND8-PHD/Bromo). Briefly: Peptide pull-down assay, GST-tagged ZMYND8-PB. Conditions: biotinylated peptides. Format: binding, human. A digest of the protocol: as §2

For the substance “H3K4me0: unmethylated H3K4 (H3 [1-21aa]; referred to as "H3K4me0")”, the “enhancement of PBP's binding activity by F109D” value in test [1] is listed as ~ 11 fold. In addition, the “H3K4me0-binding activity of mutant” value in test [2], in test [5], in test [6], in test [7] and in test [9] was “significant losses” in each case. Further, the “interaction with ZMYND8-PHD alone (pull-down)” value in test [3] is listed as “did not interact”. The Kd (in general, the equilibrium constant for the complex coming apart) in [4] is around 7.2 µM; in [8], around 15 µM. Besides, the “H3K4me0-binding activity of truncated ZMYND8-PBP” value in test [10] was “significant losses”. For the same substance, the “interaction with ZMYND8-PB (pull-down), 300 mM NaCl wash” value in [11] was “interacted”.

The values above are taken from publication PMC4975651 (Molecular cell, 2016).
